Substitutions are numbered along the chain they refer to.
How the values were obtained:
GK- W257 (W99R/W167F) [1] = biological target: T1, GK- W257 (W99R/W167F) (Homo sapiens, UniProt P35557, W167F/W99R); assay: D-glucose binding by tryptophan fluorescence titration; conditions: W-257, no GKA
T1 sequence (P35557 1-465 W99R/W167F): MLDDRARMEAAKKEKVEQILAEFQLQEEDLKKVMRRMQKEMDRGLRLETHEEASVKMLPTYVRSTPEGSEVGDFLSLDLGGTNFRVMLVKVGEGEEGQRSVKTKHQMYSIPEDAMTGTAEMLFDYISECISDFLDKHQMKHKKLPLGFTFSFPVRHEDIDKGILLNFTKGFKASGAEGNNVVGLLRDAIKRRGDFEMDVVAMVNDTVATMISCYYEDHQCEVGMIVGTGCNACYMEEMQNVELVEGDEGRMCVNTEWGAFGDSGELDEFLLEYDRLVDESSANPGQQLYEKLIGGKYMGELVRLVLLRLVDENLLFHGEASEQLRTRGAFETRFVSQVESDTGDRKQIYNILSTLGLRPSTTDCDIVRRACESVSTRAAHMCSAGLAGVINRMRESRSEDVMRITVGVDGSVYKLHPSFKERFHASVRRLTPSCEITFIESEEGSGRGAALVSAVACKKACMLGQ

GK-WT [2] = biological target: T2, GK-WT (Homo sapiens, UniProt P35557); assay: DSC thermal denaturation
T2 sequence (P35557 1-465): T1 sequence (P35557 1-465 W99R/W167F) with R99W, F167W
Outline: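 Wild-type recombinant human GK was run by DSC at 0.3 mg/ml (6 µM) in 5 mM phosphate, 100 mM KCl, pH 7.3, in buffer or 20% glycerol, with glucose up to 300 mM. The scan was 0.25 degree/min against a protein-free reference. Tm was plotted against glucose and fit to a hyperbola for EC50. Unfolding rate constant used k=vCp/(Qt−Q) to derive activation energy.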

GK-W99 (W167F/W257F) = biological target: T3, GK-W99 (W167F/W257F) (Homo sapiens, UniProt P35557, W167F/W257F); assay: DSC thermal denaturation; conditions: W-99 in buffer, 300 mM D-glucose
T3 sequence (P35557 1-465 W167F/W257F): T1 sequence (P35557 1-465 W99R/W167F) with R99W, W257F
Outline: (§1)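 Samples were degassed and scanned by DSC at 0.25 degree/min against a reference holding everything except protein. Tm and calorimetric ΔH were taken by integrating the Cp-vs-temperature thermogram; Cpm is the apparent heat capacity at the maximum.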

GK- W257 (W99R/W167F) [3] = biological target: T1, GK- W257 (W99R/W167F); assay: NADP+-coupled spectrophotometric kinetic assay; type: biochemical; conditions: W-257, no GKA
GK- W257 (W99R/W167F) [4] = biological target: T1, GK- W257 (W99R/W167F); assay: DSC thermal denaturation; conditions: W-257 in buffer, 300 mM D-glucose
Outline: as §1

GK-WT [5] = biological target: T2, GK-WT; assay: NADP+-coupled spectrophotometric kinetic assay; type: biochemical; conditions: GK-WT, no GKA
[6] = GK-WT in 20% glycerol, 300 mM D-glucose
[7] = GK-WT in buffer, 300 mM D-glucose
[8] = GK-WT, 20% glycerol, 7.5 mM D-glucose
[9] = GK-WT, 20% glycerol, 50 mM D-glucose
[10] = GK-WT, 20% glycerol, 100 mM D-glucose
[11] = GK-WT, 20% glycerol, 200 mM D-glucose
[12] = GK-WT, buffer, 7.5 mM D-glucose
[13] = GK-WT, buffer, 100 mM D-glucose
[14] = GK-WT, buffer, 200 mM D-glucose

`OC[C@H]1OC(O)[C@H](O)[C@@H](O)[C@@H]1O` (stereo partly drawn) [D-glucose] was tested. Which Kd (GK- W257 (W99R/W167F) [1]; 20% glycerol) did it give?
The Kd was 2.09 mM.

What about the Kd (GK- W257 (W99R/W167F) [1]; no glycerol) of the same compound?
Its Kd is 11.3 mM.

And the EC50 (GK-WT [2]; EC50 of glucose dependency of heat capacity (Cp), 20% glycerol, hyperbolic fit)?
Its EC50 is 35 mM.

What about the “Cp^m” value (GK-WT [2]; [6]) of the same compound?
The value was 222.2 kJ/mol/°C.

And the ΔH thermal denaturation (GK-WT [2]; [6])?
The ΔH thermal denaturation was 169 kcal/mol.

And the Tm (GK-WT [2]; GK-WT in 20% glycerol, 300 mM D-glucose, DSC)?
The Tm was 56.9 °C.

And the “Cp^m” value (GK-WT [2]; [7])?
Its value is 130.5 kJ/mol/°C.

What about the ΔH thermal denaturation (GK-WT [2]; [7]) of the same compound?
The ΔH thermal denaturation was 135 kcal/mol.

And the Tm (GK-WT [2]; GK-WT in buffer, 300 mM D-glucose, DSC)?
The Tm was 52.2 °C.

And the “Cp^m” value (GK-WT [2]; [8])?
Its value is 148.1 kJ/mol/°C.

What about the Ea thermal denaturation (GK-WT [2]; [8]) of the same compound?
Its Ea thermal denaturation is 175.3 kcal/mol.

What about the Tm (GK-WT [2]; [8]) of the same compound?
The Tm was 52.6 °C.

And the “Cp^m” value (GK-WT [2]; [9])?
Its value is 186.2 kJ/mol/°C.

What about the Ea thermal denaturation (GK-WT [2]; [9]) of the same compound?
The Ea thermal denaturation was 190.1 kcal/mol.

And the Tm (GK-WT [2]; [9])?
Its Tm is 54.8 °C.

And the “Cp^m” value (GK-WT [2]; [10])?
Its value is 196.2 kJ/mol/°C.

And the Ea thermal denaturation (GK-WT [2]; [10])?
The Ea thermal denaturation was 193.6 kcal/mol.

And the Tm (GK-WT [2]; [10])?
The Tm was 55.5 °C.

What about the “Cp^m” value (GK-WT [2]; [11]) of the same compound?
Its value is 212.5 kJ/mol/°C.

What about the Ea thermal denaturation (GK-WT [2]; [11]) of the same compound?
The Ea thermal denaturation was 190.1 kcal/mol.

And the Tm (GK-WT [2]; [11])?
The Tm was 56.3 °C.

What about the Ea thermal denaturation (GK-WT [2]; GK-WT, 20% glycerol, 300 mM D-glucose) of the same compound?
Its Ea thermal denaturation is 189.3 kcal/mol.

And the “Cp^m” value (GK-WT [2]; [12])?
The value was 63.2 kJ/mol/°C.

And the Ea thermal denaturation (GK-WT [2]; [12])?
The Ea thermal denaturation was 120 kcal/mol.

What about the Tm (GK-WT [2]; [12]) of the same compound?
The Tm was 48.0 °C.

And the “Cp^m” value (GK-WT [2]; GK-WT, buffer, 25 mM D-glucose)?
The value was 90.8 kJ/mol/°C.

What about the Ea thermal denaturation (GK-WT [2]; GK-WT, buffer, 25 mM D-glucose) of the same compound?
Its Ea thermal denaturation is 134.4 kcal/mol.

And the Tm (GK-WT [2]; GK-WT, buffer, 25 mM D-glucose)?
Its Tm is 49.5 °C.

And the “Cp^m” value (GK-WT [2]; GK-WT, buffer, 50 mM D-glucose)?
Its value is 101.7 kJ/mol/°C.

What about the Ea thermal denaturation (GK-WT [2]; GK-WT, buffer, 50 mM D-glucose) of the same compound?
Its Ea thermal denaturation is 137.5 kcal/mol.

And the Tm (GK-WT [2]; GK-WT, buffer, 50 mM D-glucose)?
The Tm was 50.0 °C.

And the “Cp^m” value (GK-WT [2]; [13])?
The value was 109.6 kJ/mol/°C.

And the Ea thermal denaturation (GK-WT [2]; [13])?
Its Ea thermal denaturation is 136 kcal/mol.

And the Tm (GK-WT [2]; [13])?
The Tm was 50.9 °C.

And the “Cp^m” value (GK-WT [2]; [14])?
The value was 128.4 kJ/mol/°C.

What about the Ea thermal denaturation (GK-WT [2]; [14]) of the same compound?
Its Ea thermal denaturation is 140.3 kcal/mol.

What about the Tm (GK-WT [2]; [14]) of the same compound?
The Tm was 52.2 °C.

What about the Ea thermal denaturation (GK-WT [2]; GK-WT, buffer, 300 mM D-glucose) of the same compound?
Its Ea thermal denaturation is 137 kcal/mol.

And the “Cp^m” value (GK-W99 (W167F/W257F))?
Its value is 100.8 kJ/mol/°C.

And the ΔH thermal denaturation (GK-W99 (W167F/W257F))?
Its ΔH thermal denaturation is 102 kcal/mol.

What about the Tm (GK-W99 (W167F/W257F); DSC) of the same compound?
Its Tm is 49.6 °C.

What about the “Glucose S0.5” value (GK- W257 (W99R/W167F) [3]; 30% glycerol) of the same compound?
Its value is 4.70 mM.

What about the kcat (GK- W257 (W99R/W167F) [3]; 30% glycerol) of the same compound?
The kcat was 6.37 s⁻¹.

And the “nH (Hill coefficient towards glucose)” value (GK- W257 (W99R/W167F) [3]; 30% glycerol)?
Its value is 1.43.

What about the “Glucose S0.5” value (GK- W257 (W99R/W167F) [3]; no glycerol) of the same compound?
The value was 9.82 mM.

And the kcat (GK- W257 (W99R/W167F) [3]; no glycerol)?
The kcat was 12.4 s⁻¹.

What about the kcat/S0.5 (GK- W257 (W99R/W167F) [3]; no glycerol) of the same compound?
The kcat/S0.5 was 1270 M⁻¹ s⁻¹.

What about the “nH (Hill coefficient towards glucose)” value (GK- W257 (W99R/W167F) [3]; no glycerol) of the same compound?
Its value is 1.23.

What about the “Cp^m” value (GK- W257 (W99R/W167F) [4]) of the same compound?
The value was 122.6 kJ/mol/°C.

What about the ΔH thermal denaturation (GK- W257 (W99R/W167F) [4]) of the same compound?
The ΔH thermal denaturation was 158 kcal/mol.

And the Tm (GK- W257 (W99R/W167F) [4]; DSC)?
Its Tm is 51.2 °C.

What about the “Glucose S0.5” value (GK-WT [5]; 30% glycerol) of the same compound?
Its value is 3.15 mM.

What about the “nH (Hill coefficient towards glucose)” value (GK-WT [5]; 30% glycerol) of the same compound?
Its value is 1.78.

What about the “Glucose S0.5” value (GK-WT [5]; no glycerol) of the same compound?
The value was 6.26 mM.

And the “nH (Hill coefficient towards glucose)” value (GK-WT [5]; no glycerol)?
The value was 1.69.
